Data reported in ChEMBL document CHEMBL1143382, “Discovery of chiral cyclopropyl dihydro-alkylthio-benzyl-oxopyrimidine (S-DABO) derivatives as potent HIV-1 reverse transcriptase inhibitors with high activity against clinically relevant mutants” (J Med Chem, 2009).

Columns and labels:
[1] = test system: Human immunodeficiency virus 1; assay: Antiviral activity against HIV1 reverse transcriptase Y181C mutant infected in human MT4 cells after 5 days by MTT assay; assay type: functional, organism-based; conditions: Human immunodeficiency virus 1, MT4, 120 h
Summary of the method: (§1)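 MT-4 lymphoid cells infected with the HIV-1 strain carrying the indicated RT mutation in the presence of varying compound concentrations. Viable cells counted by tetrazolium (MTT) colorimetric read-out at day 5 post-infection. […] Mock-infected cells were used for cytotoxicity. Values are means of at least two experiments.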

[2] = Cytotoxicity against human MT4 cells by MTT assay; assay type: cell-based
[3] = test system: Human immunodeficiency virus 1; assay: Antiviral activity against HIV1 reverse transcriptase Y188L mutant infected in human MT4 cells after 5 days by MTT assay; assay type: functional, organism-based; conditions: Human immunodeficiency virus 1, MT4, 120 h; summary of the method: as §1
[4] = test system: Human immunodeficiency virus type 1 reverse transcriptase (Human immunodeficiency virus 1), Q72547 [Y181I]
[5] = molecular target: Human immunodeficiency virus type 1 reverse transcriptase (Human immunodeficiency virus 1) (UniProt Q72547)
[6] = test system: Human immunodeficiency virus type 1 reverse transcriptase (Human immunodeficiency virus 1), Q72547 [K103N]
[7] = molecular target: Human immunodeficiency virus type 1 reverse transcriptase (Human immunodeficiency virus 1) (UniProt Q72547); assay: Binding affinity to HIV1 reverse transcriptase treated for 3 mins by surface plasmon resonance
[8] = test system: Human immunodeficiency virus 1; assay: Antiviral activity against wild type HIV1 NL4-3 infected in human MT4 cells after 5 days by MTT assay; assay type: functional, organism-based; conditions: Human immunodeficiency virus 1, NL4-3, MT4, 120 h
[9] = test system: Human immunodeficiency virus 1; assay: Antiviral activity against HIV1 reverse transcriptase K103N mutant infected in human MT4 cells after 5 days by MTT assay; assay type: functional, organism-based; conditions: Human immunodeficiency virus 1, MT4, 120 h; summary of the method: as §1
[10] = molecular target: T1, Human immunodeficiency virus type 1 reverse transcriptase (Human immunodeficiency virus 1, UniProt Q72547); assay: Inhibition of wild type HIV1 free reverse transcriptase
[11] = molecular target: T1, Human immunodeficiency virus type 1 reverse transcriptase; assay: Inhibition of wild type HIV1 reverse transcriptase-DNA binary complex
[12] = molecular target: T1, Human immunodeficiency virus type 1 reverse transcriptase; assay: Inhibition of wild type HIV1 reverse transcriptase-DNA-dNTP ternary complex
[13] = molecular target: T2, Human immunodeficiency virus type 1 reverse transcriptase (Human immunodeficiency virus 1, UniProt Q72547, K103N); assay: Inhibition of HIV1 recombinant reverse transcriptase K103N mutant-DNA binary complex expressed in Escherichia coli BL21
[14] = molecular target: T2, Human immunodeficiency virus type 1 reverse transcriptase; assay: Inhibition of HIV1 recombinant reverse transcriptase K103N mutant-DNA-dNTP ternary complex expressed in Escherichia coli BL21
[15] = molecular target: T2, Human immunodeficiency virus type 1 reverse transcriptase; assay: Inhibition of HIV1 recombinant free reverse transcriptase K103N mutant expressed in Escherichia coli BL21

Row | SMILES | EC50 [1] [nM] | CC50 [2] [nM] | EC50 [3] [nM] | ID50 [4] [nM] | ID50 [5] [nM] | ID50 [6] [nM] | Ka [7] [×10⁴ /M/s] | EC50 [8] [nM] | EC50 [9] [nM] | Ki [10] [nM] | Ki [11] [nM] | Ki [12] [nM] | Ki [13] [nM] | Ki [14] [nM] | Ki [15] [nM]
1 | O=C1Nc2ccc(Cl)cc2[C@@](C#CC2CC2)(C(F)(F)F)O1 [EFAVIRENZ] | 8 | > 320 | 3 |  |  |  |  |  |  |  |  |  |  |  | 
2 | COc1ccc(/C=C/CSc2nc([C@@H](C)c3c(F)cccc3F)c(C)c(=O)[nH]2)cc1 |  |  |  | 27800 | 600 | 7010 |  |  |  |  |  |  |  |  | 
3 | Cc1cc(C#N)cc(C)c1Oc1nc(Nc2ccc(C#N)cc2)nc(N)c1Br |  |  |  |  |  |  | 0.8 |  |  |  |  |  |  |  | 
4 | COc1ccc([C@H]2C[C@@H]2CSc2nc([C@@H](C)c3c(F)cccc3F)c(C)c(=O)[nH]2)cc1 | 7240 | > 56200 | 1080 | 2300 | 120 | 830 |  | 90 | 5510 |  |  |  |  |  | 
5 | Cc1ccnc2c1NC(=O)c1cccnc1N2C1CC1 [NEVIRAPINE] | > 7500 | > 7500 | > 7500 |  |  |  |  |  |  |  |  |  |  |  | 
6 | COc1ccc([C@H]2C[C@@H]2CSc2nc([C@H](C)c3c(F)cccc3F)c(C)c(=O)[nH]2)cc1 | 2700 | > 56200 | 700 | 900 | 40 | 400 |  | 10 | 3710 | 40 | 30 | 40 | 400 | 300 | 600
7 | COc1ccc(/C=C/CSc2nc(C(C)c3c(F)cccc3F)c(C)c(=O)[nH]2)cc1 (racemic) |  |  |  |  |  |  | 1 |  |  |  |  |  |  |  | 
8 | COc1ccc(C2CC2CSc2nc(C(C)c3c(F)cccc3F)c(C)c(=O)[nH]2)cc1 (racemic) | 160 | 37300 | 45 | 6000 | 40 | 3000 |  | 0.6 | 520 |  |  |  |  |  | 
9 | COc1ccc([C@@H]2C[C@H]2CSc2nc([C@H](C)c3c(F)cccc3F)c(C)c(=O)[nH]2)cc1 | 13 | 14600 | 1.5 | 800 | 20 | 40 | 1 | 0.07 | 36 | 10 | 8 | 9 | 40 | 30 | 65
10 | Cc1c([C@H](C)c2c(F)cccc2F)nc(SC/C=C/c2ccccc2)[nH]c1=O |  |  |  | 2990 | 10 | 470 |  |  |  |  |  |  |  |  | 
11 | COc1ccc([C@@H]2C[C@H]2CSc2nc([C@@H](C)c3c(F)cccc3F)c(C)c(=O)[nH]2)cc1 | 520 | 47200 | 190 | 6000 | 300 | 600 |  | 4.9 | 2550 |  |  |  |  |  | 
